The inhibition is the drop in the measured response relative to a control, in per cent.

Hit rate of the full screen: of about 360,000 compounds, about 5,400 (1.5%) were called active. Only a selection was taken, and actives are over-represented in it overall. Unmarked numbers belong to inactive results.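 Rule for the calls: active = inhibition above a per-plate cutoff, the mean inhibition of test compounds on that plate plus 3 SD (cut at about 49% in these data); inactive = the rest.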 Where a SMILES comes first, the peptide text is derived from it. The star is where a group is joined. Bz = O=C(c1ccccc1)*

The source of these data is PubChem BioAssay AID624466 (The Scripps Research Institute Molecular Screening Center, 2012).

Sequence of Trace amine-associated receptor 1 (Homo sapiens) (Q96RJ0 whole entry, looked up): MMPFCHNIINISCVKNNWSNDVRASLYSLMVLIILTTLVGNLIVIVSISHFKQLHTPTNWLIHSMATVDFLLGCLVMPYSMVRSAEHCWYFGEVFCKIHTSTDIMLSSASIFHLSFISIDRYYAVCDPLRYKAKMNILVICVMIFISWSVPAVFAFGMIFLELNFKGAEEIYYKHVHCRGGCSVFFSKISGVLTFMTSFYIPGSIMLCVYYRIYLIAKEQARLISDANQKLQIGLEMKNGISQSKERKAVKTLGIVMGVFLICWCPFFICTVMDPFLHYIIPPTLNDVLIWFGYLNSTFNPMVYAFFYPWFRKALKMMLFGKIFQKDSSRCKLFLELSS

This test has as its target Trace amine-associated receptor 1 (Homo sapiens) (UniProt Q96RJ0). The test can be described thus: blockers of beta-PEA-driven TAAR1 calcium signal – Fluo-8 calcium fluorescence, CHO RD-HGA16 cells, primary screen (AID 624466).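 Note: 0% = DMSO plus EC80 beta-PEA response and 100% = DMSO alone without agonist.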 Particulars: CHO RD-HGA16 TAAR1, Fluo-8 calcium fluorescence, antagonist; at 3 µM; stronger effect = higher value. The gist of the method: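 System: RD-HGA16 CHO cells with stable hTAAR1 and Gα16 | Probe or stimulus: EC80 β-phenethylamine stimulus | Dosing: 3 µM, single point | Times: Dye loading 75 min at 37 °C, then 30 min room temperature | Measured by: Fluo-8 calcium-sensitive fluorescence | Read-out basis: % inhibition of agonist calcium response | Replicates: n of 1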
As to `Cc1nnc(SCC(=O)NC(=O)NC2CCCC2)n1N`, the inhibition is -8.31%.

With `COc1ccc(CCNC2=C(Cl)C(=O)N(Cc3ccccc3)C2=O)cc1OC`, the inhibition is 63% (active).

With `CCN1CCN(c2nc(Nc3cc(OC)ccc3OC)nc(Nc3cc(OC)ccc3OC)n2)CC1`, the inhibition was -14.1%. For `CN(c1ccccc1)S(=O)(=O)c1ccc(Cl)c(C(=O)OCC(N)=O)c1` the value was -0.08%; for `O=C(Nc1ccncc1)Nc1ccc(F)cc1`, 57.8% (active). Take `O=C(NS(=O)(=O)c1cccs1)[C@H]1O[C@@H](n2ccc(=O)[nH]c2=O)[C@H](O)[C@@H]1O`: the inhibition was -23.6%.

Regarding `Cc1ccc(C2CC(c3cccc(NS(C)(=O)=O)c3)=NN2S(C)(=O)=O)cc1` (stereo unspecified), the inhibition was 0.27%. In the case of `COC(=O)c1cc(NC(=O)c2cc(C(C)(C)C)nn2Cc2cccc(C)c2)ccc1N1CCOCC1`, the inhibition was 50.4% (active). For `CCOc1ccc(NC(=O)N2CCN(CC)CC2)cc1`, the inhibition was 13.8%. The figure for `CCOC(=O)c1cccc(NC(=O)CN(c2ccc(C)cc2)S(=O)(=O)c2c(C)noc2C)c1` is 72.2% (active); for `Cc1ccc(NC(=O)C(=O)NCc2ccc(/C=N/NC(=O)c3c(C)nc4cc(C)ccn34)o2)cc1` it is -9.86%; for `CC(C)c1cc(Cn2c3ccccc3c(=O)n2C(C)Cn2cc(C3CC3)nn2)on1` (stereo unspecified) it is -16%.

Consider `Cc1ccc(-c2nc3c(Cl)cc(C(F)(F)F)cn3c2Cc2cccc(Cl)c2)cc1`, for which the inhibition is 3.71%. With `COc1ccc(CC(=O)Nc2c(C(N)=O)oc3ccccc23)cc1`, the inhibition is 62.3% (active). For `COC(=O)C1=C(C)NC(=S)NC1c1ccc(OC)cc1` (stereo unspecified) the value was -22.6%; for `O=C(NNC(=S)Nc1ccc(Br)cc1Cl)c1ccco1`, -2.77%; for `Cc1ccc(C)c(-n2nnnc2SCC(=O)c2c(N)n(C)c(=O)n(C)c2=O)c1`, -13.3%.

Take `COC(=O)Nc1nc2ccc(C(=O)C3CC3)cc2[nH]1`: the inhibition is -3.23%.

For `Cc1ccc(S(=O)(=O)N2CCCC2C(=O)NCc2ccco2)cc1` (stereo unspecified), the inhibition was -5.82%. For `COc1ccc(N2CCN(C(=O)c3ccc(N4CCCCS4(=O)=O)cc3)CC2)cc1` the value was -21.9%; for `CCN(CCCNC(=O)c1ccc2c(c1)NC(=O)CN2C)c1cccc(C)c1`, -2.86%; for `COc1cc(NC(=O)COc2ccccc2Cl)ccc1NC(=O)C(C)C`, -12.5%. On to `CCCCC[C@H](C)N1C[C@@H](COCc2ccccc2)Oc2cc(N3CC[C@@H](N(C)C)C3)ccc2S1(=O)=O`, for which the inhibition was -6.02%. The figure for `CC1=NNC(=O)C1CCC(=O)N/N=C\c1ccc(Cl)c(Cl)c1` (stereo unspecified) is -10.3%. For `C=CC[C@@H](CC(=O)N[C@H](CO)Cc1ccccc1)C(=O)N[C@@H](COC(=O)[C@@H](CC=C)Cc1ccc(F)cc1)Cc1c[nH]c2ccccc12` the value was 9.92%; for `O=C(CN1C(=O)c2cccnc2Oc2ccc(Cl)cc21)NCCc1ccccc1`, 12.2%; for `O=C(Nc1ccccc1-c1nnn(CC(=O)N2CCN(c3ccccc3)CC2)n1)c1cccs1`, 62% (active).

For the compound `C=CCC[C@@H](Cc1ccc(F)cc1)C(=O)O[C@H](CNC(=O)[C@H](CC=C)CC(=O)N(CCO)Cc1ccccc1)c1ccccc1`, the inhibition was 75.5% (active). Consider `O=C(Nc1c(Cl)c(C2CC2)nn1-c1ccccc1)C(Cl)(Cl)Cl`, for which the inhibition was -12.3%. For `CCCCn1c(SCC(=O)N2CCC(C(=O)OCC)CC2)nc2cc(S(N)(=O)=O)ccc21` the value was -5.42%; for `O=C(NC(Cc1ccccc1)C(=O)N1CCCC1C(=O)O)c1ccccc1` (stereo not drawn) (Bz-Phe-Pro-OH; configuration not given here), -24.6%. For `Nc1ncnc2c1ncn2C1OC(CO)CC1O` (stereo unspecified) the value was -14.9%; for `COc1cc(SC#N)ccc1N=Cc1c(C)[nH]n(-c2ccc(C)cc2)c1=O`, 87.5% (active); for `COc1ccc(Br)cc1S(=O)(=O)N1CCN=C1C`, -4.85%. For `COC(=O)c1ccc2c(c1)S(=O)(=O)NC2C` (stereo unspecified) the value was 4.99%; for `O=C(Nc1ccc(F)cc1)C(CCc1ccccc1)N1CCN(CC(=O)N2CCCC2)CC1` (stereo unspecified), 4.42%; for `Cc1ccc2nc(-c3ccc(CN4CCC(n5cc(-c6ccccc6)[nH]c5=O)CC4)cc3)c(-c3ccccc3)nc2c1`, 14.1%. For `CCOC(=O)/C=C/c1ccccc1O`, the inhibition was -4.54%. The figure for `CC(C)(C)c1ccc(NC(=O)COC(=O)CCc2nc3ccccc3c(=O)[nH]2)cc1` is 6.51%.

For the compound `O=C1c2ccccc2C(Nc2ccc3c(c2)OCCO3)N1Cc1ccco1` (stereo unspecified), the inhibition was 60.2% (active).

As for `O=C(Nc1ccon1)c1nc[nH]c1C(=O)NCc1ccccc1`, the inhibition was -5.83%. `CC(=O)C1=C(C)N(Cc2ccccc2)C(=S)NC1c1cccc(Br)c1` (stereo unspecified): the inhibition was 25.4%.

On to `COc1ccc(Nc2ncc(C(=O)N3CCN(c4ccccc4OC)CC3)c3ccccc23)cc1`, for which the inhibition was 49.5% (active). For `Fc1ccccc1C(c1nnnn1Cc1ccc2c(c1)OCO2)N1CCN(Cc2ccccc2)CC1` (stereo unspecified), the inhibition is 8.62%. The figure for `CC(C)Oc1cc(F)ccc1-c1cc(C(=O)Nc2ccc(F)cc2)[nH]n1` is 68.5% (active).

In the case of `O=S1(=O)CC(N2CCN(Cc3ccccc3F)CC2)CN1Cc1cn(Cc2ccccc2)nn1` (stereo unspecified), the inhibition was -11.1%. With `Cc1ccc(CNC(=O)CCNS(=O)(=O)c2ccc(Br)s2)cc1`, the inhibition is 5.04%.

In the case of `Cc1cccc(C(=O)Nc2ccc3c(c2)C(=O)N(CC(C)C)C3=O)c1`, the inhibition was 16.9%. On to `COc1cccc(CC2(CO)CCN(Cc3cnc(-c4cccc(C)c4)nc3)CC2)c1`, for which the inhibition is 5.01%. For `Nc1nc2c(Br)ccc(Br)c2cc1C(=O)NCCc1ccccc1`, the inhibition was -14%.

Take `O=C(NCCN1CCOCC1)Nc1cccc(Cl)c1`: the inhibition is -1.82%.
